Screens as filed in PubChem.
CR mimetic SO: yeast age-related superoxide inhibition as caloric restriction mimetic | S. cerevisiae aged cells, superoxide DHE fluorescence; hits give low values | superoxide response (% of plate mean), % at 10 µM | actives 0.18% (n = 330,000);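 active = superoxide response under a set limit, about three screen SD below normal, cut at about 65% in these data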;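 note: yeast aged for seven days with compound at 30 °C before DHE staining; 100% = average MFI of all compound-treated wells on the plate with controls excluded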
Rce1 inhib: blocks yeast Ras-converting enzyme; Q03530; yeast membranes, quenched prenylated peptide cleavage fluorescence; calls only; actives 0.27% (n = 290,000);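 active = fall in fluorescence gain of 50% or more versus controls, with final raw signal at or below 3038400; inconclusive = same 50% fall but final raw signal above 3038400; inactive = fall in fluorescence gain under 50%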;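 note: plate controls were neutral control wells for no effect and wells lacking membranes for full effect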
Target sequence (Q03530 whole entry, looked up): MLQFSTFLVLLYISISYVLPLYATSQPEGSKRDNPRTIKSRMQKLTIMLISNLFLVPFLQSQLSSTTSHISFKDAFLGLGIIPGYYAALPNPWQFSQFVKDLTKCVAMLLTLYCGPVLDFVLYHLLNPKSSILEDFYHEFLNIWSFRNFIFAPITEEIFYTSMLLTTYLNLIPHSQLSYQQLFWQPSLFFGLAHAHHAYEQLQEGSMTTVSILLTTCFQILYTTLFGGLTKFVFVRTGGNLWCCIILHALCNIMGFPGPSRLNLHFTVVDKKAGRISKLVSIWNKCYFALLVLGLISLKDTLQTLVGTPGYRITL
KLK7 zymogen act: activates the human kallikrein-7 zymogen | actives 0.9% (n = 370,000) | P49862 | purified proKLK7, EDANS-DABCYL substrate fluorescence; 100% is mature enzyme control, 0% vehicle | activation, % at 7 µM;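 active = activation above the mean of all tested compounds plus 3 SD, computed per campaign excluding outliers beyond control limits, cut at about 13% in these data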
Target sequence (P49862 whole entry, looked up): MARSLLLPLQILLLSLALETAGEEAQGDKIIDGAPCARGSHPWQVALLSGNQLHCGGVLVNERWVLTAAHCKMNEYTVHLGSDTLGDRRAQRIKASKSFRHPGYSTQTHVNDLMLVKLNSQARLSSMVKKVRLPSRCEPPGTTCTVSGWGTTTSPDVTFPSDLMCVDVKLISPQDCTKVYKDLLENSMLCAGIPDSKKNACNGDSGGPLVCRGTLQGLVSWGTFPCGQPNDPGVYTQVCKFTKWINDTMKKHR
MIN6 prolif: induces beta-cell replication in MIN6 cells; MIN6 cells proliferation, ATPlite luminescence, 48 h; cells starved in 0.2% serum; 100% = growth in 10% serum; proliferation, % at 10 µM; actives 0.29% (n = 330,000); AID 2380;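 active = compounds whose signal lies at least 3.5 SD above the mean of all wells on their plate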;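 note: 0% = DMSO-treated cells in low-serum medium and 100% = 10% serum control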
V-ATPase pHluor: alters yeast V-ATPase proton transport | S. cerevisiae, pHLuorin cytosolic pH fluorescence | response, % at 10 µM | actives 0.37% (n = 350,000); in the data active = response mostly above about 7.3%, no sharp cut-off; inactive = mostly below about 5.4%; note: actives read high
T cell modulator: modulates CD8 T cell binding to vesicles; 2C CD8+ T cell-vesicle binding, flow cytometry; hits give low values; response (vesicle binding), % at 7 µM; actives 0.068% (n = 330,000); AID 2052;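 active = response, share of CD8 T cells binding vesicles, and their 90th percentile fluorescence all below set limits, cut at about 80% in these data, passing the limit was not always enough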;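 note: values below 100% mean blocked vesicle binding to the CD8+ T cells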
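Material: murine 2C transgenic CD8+ T lymphocytes / Also added: QL9-peptide-loaded Drosophila micro-vesicles bearing Ld, ICAM-1 and B7-1 / Schedule: binding step 1.5 h, 37 °C, antibody labelling 20 min, ice / Signal: flow cytometry, PE anti-B7-1 (FL2) versus Alexa647 anti-CD8 (FL8), PFA-fixed / Evaluation: percent CD8+ FL2 mean versus row control / Benchmarks: naked versus QL9-loaded vesicles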
KLK7 act conf: confirmation of human kallikrein-7 zymogen activators; actives 68% (n = 3,200); activation, % at 7 µM; purified proKLK7, EDANS-DABCYL substrate fluorescence; scaled: vehicle 0, mature enzyme 100; shares compounds with KLK7 zymogen act;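 active = activation, as change over the incubation, above the mean of all tested compounds plus 3 SD, cut at about 13% in these data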
EDANS-DABCYL int: counter-screen for kallikrein-7 activators: EDANS-DABCYL optical interference; activation, % at 7 µM; EDANS-DABCYL substrate fluorescence interference, no enzyme, 4 h; solvent 0%, active enzyme control 100%; shares compounds with KLK7 zymogen act; actives 80% (n = 3,200);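 active = activation above the all-compound mean plus 3 SD, ignoring values outside control-based bounds, cut at about 4.8% in these data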;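 note: value is the 4 h activation minus the activation read at time zero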
EDANS interf: EDANS fluorescence interference in dose response, no enzyme. shares compounds with KLK7 zymogen act. EDANS-DABCYL peptide fluorescence interference. EC50, µM. actives 20% (n = 250). AID 720493;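 active = compounds that raise the fluorescence signal in this interference counterscreen, with EC50 at or below 10 µM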;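 note: intact quenched peptide substrate alone read at 355 nm excitation and 520 nm emission; signal is fluorescence gain from T0 to T4 after four hours at room temperature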
The depositor's hits bear a star; i = inactive; u = inconclusive; x = not tested or not shown; + = active, no number. An excerpt weighted towards active compounds, which were near 1.9% of everything screened.

SMILES | CR mimetic SO | Rce1 inhib | KLK7 zymogen act | MIN6 prolif | V-ATPase pHluor | T cell modulator | KLK7 act conf | EDANS-DABCYL int | others
CCC(C)N1CCC2(CC1)N=c1c(c3c4c5c(C)c(O)c3c(O)c1=NC(=O)C(C)=CC=C[C@H](C)[C@H](O)[C@@H](C)[C@@H](O)[C@@H](C)[C@H](OC(C)=O)[C@H](C)[C@@H](OC)C=CO[C@@](C)(O5)C4=O)N2 (stereo partly specified) | 71.6 | x | 0.3 | -6.4 | 10.6 | 483.3 | x | x
Cn1c(=O)c2c(-c3ccccc3)n(-c3ccccc3)cc2n(C)c1=O | x | x | 0.3 | x | -0.8 | x | x | x
CCCCn1nc2cc(C(=O)NCC3CC3)ccc2c1OCC | 98.6 | i | 17.6* | -2.9 | 11.9 | 327.4 | -2.9 | -5.4
CCc1nc2ccc(C(=O)NCCCN3CCCC3=O)cn2c1N(CCC(C)C)CCN(C)C | x | x | -0.4 | x | x | x | x | x
CN1CCN(c2c(F)cc3c(=O)c(C(=O)O)cn4c3c2SCC4)CC1 | 102.0 | i | 98.0* | -2.1 | -0.9 | 768.7 | 35.1* | 43.0*
COc1cc2cc(Oc3ccc4ccc(=O)oc4c3)c(=O)oc2cc1OC1OC(COC(=O)CC(C)(O)CC(=O)O)C(O)C(O)C1O (stereo unspecified) | 88.5 | i | 20.7* | -0.7 | -4.0 | 297.8 | 33.6* | 31.1*
COc1ccc(OC)c(S(=O)(=O)Nc2ccc(F)cc2)c1 | 102.9 | i | 0.1 | -1.4 | 3.0 | 346.7 | x | x
Cc1ccc(C(=O)Nc2ccc(CC(=O)O)cc2)o1 | 106.2 | i | -0.3 | 0.6 | 2.8 | 282.3 | x | x
OCCNc1c2ccccc2nc2c(F)c(F)c(F)c(F)c12 | 95.8 | i | 17.6* | x | -0.2 | 277.1 | 19.0* | 8.6* | EDANS interf=>69.5
c1ccc(CCn2cccc2)nc1 | x | x | -0.4 | x | 1.7 | x | x | x
COc1ccc(C2=CC(c3ccc(OC)c(OC)c3)n3nnnc3N2)c(OC)c1 (stereo unspecified) | 110.3 | i | 15.8* | 3.0 | 0.9 | 474.6 | 10.9 | -15.4
Clc1ccccc1-c1nnc(-c2ccccc2Cl)o1 | 73.9 | i | 0.1 | -1.1 | -0.5 | 540.1 | x | x
COc1ccc(C2C3=C(CC(c4ccco4)CC3=O)Nc3ccccc3N2C(C)=O)cc1 (stereo unspecified) | 90.2 | i | 1.6 | -3.1 | -0.4 | 306.6 | x | x
CCCCc1cc(=O)oc2c3c(cc(OCC(=O)NCCCO)c12)OC(C)(C)CC3 | 94.5 | i | 23.6* | -0.3 | 3.5 | 203.2 | -33.0 | -33.9
Cc1nnsc1C(=O)N1CCCC1(C)C(=O)O (stereo unspecified) | x | x | -0.3 | x | x | x | x | x
O=C(Cc1ccc([N+](=O)[O-])cc1)NCc1cccnc1 | 98.0 | i | -0.3 | -1.6 | -0.3 | 217.5 | x | x
Cc1cc2oc3cc(NCCC4CCCN4C)ccc3c(=O)c2cc1C (stereo unspecified) | 89.6 | i | 61.9* | -7.9 | 2.3 | 647.8 | 67.6* | 63.5*
CCc1c(C)c2cc(Cl)c(O)c(CN(C)C)c2oc1=O | 106.3 | u | 79.5* | 5.9 | -3.1 | 380.3 | 66.2* | 67.0*
O=C1Nc2ccc(S(=O)(=O)NCC3CCCO3)c3cccc1c23 (stereo unspecified) | 82.1 | i | 48.0* | 1.1 | -2.1 | 467.2 | 66.3* | 73.8*
CC(C)CN=CC1=C(O)c2ccccc2C1=O | 97.1 | i | 1.4 | -0.1 | 5.4 | 346.1 | x | x
C#CCNC(=O)C[C@@H]1C(=O)N(CC=C)C2=CCCCC[C@]21C(=O)OC | x | x | -0.2 | x | x | x | x | x
Cc1ccc(S(=O)(=O)CCC(=O)OCc2nnc(-c3ccccc3Br)o2)cc1 | 84.5 | x | -0.9 | -5.9 | -2.5 | 281.8 | x | x
CCN(CC(=O)NCc1ccc(F)cc1)C(=O)/C=C/c1cc(OC)ccc1OC | x | i | 69.0* | -3.3 | -2.6 | x | 59.9* | 65.5*
COc1ccccc1CC(=O)Nc1ccc(Cl)cc1C(=O)O | 85.5 | i | 0.8 | -2.8 | -1.0 | 140.3 | x | x
CN(C)CCN(C(=O)c1ccc2ccccc2c1)c1nc2c(F)cc(F)cc2s1 | 85.9 | i | -0.8 | -0.4 | 3.5 | 175.3 | x | x
SMILES | CR mimetic SO | Rce1 inhib | KLK7 zymogen act | MIN6 prolif | V-ATPase pHluor | T cell modulator | KLK7 act conf | EDANS-DABCYL int | others
N#Cc1c(=O)c2nc(NCc3ccccc3)ncc2n2ccccc12 | 104.9 | x | 18.9* | 1.6 | 0.0 | 848.6 | 23.6* | 25.7*
COc1ccccc1Oc1c(C)oc2c(CN3CCN(CCO)CC3)c(O)ccc2c1=O | 105.5 | + | 115.8* | -5.8 | x | 462.3 | 66.4* | 70.0*
CC[C@]12c3[nH]c4cc(-c5ccco5)ccc4c3CCN1C(=O)[C@@H](CC(=O)NCCCOC)C[C@@H]2C(=O)N1CCN(C(=O)C2CC2)CC1 | 110.9 | x | 88.8* | x | -0.5 | x | 80.7* | 94.3*
CCCCCCCCN1C(=O)[C@H](CC(=O)NCc2cccc(C(F)(F)F)c2)C[C@@]2(C(=O)OC)CC(C)(C)CC=C12 | x | x | -0.4 | x | x | x | x | x
COc1ccc(-c2cc3ccc(O)cc3oc2=O)cc1 | 90.2 | u | 53.0* | -3.0 | 2.5 | 236.0 | 75.3* | 74.1*
COCCn1c(SCC(=O)Nc2cccc(OC)c2)nnc1-c1ccccc1 | 86.0 | i | -0.1 | -4.1 | 0.3 | 178.0 | x | x
Cc1ccc(C)c(N2CCN(S(=O)(=O)c3cc4c(cc3Cl)NC(=O)CO4)CC2)c1 | 118.2 | i | -0.8 | -1.9 | 0.0 | 492.1 | x | x
CC1(C(=O)NS(=O)(=O)c2ccccc2Cl)CCN1C(=O)Cc1ccc(Cl)cc1Cl (stereo unspecified) | x | x | 0.3 | x | x | x | x | x
COc1ccc(CCN2C(=O)C3C4CC(C5C(C(=O)NN)=NOC45)C3C2=O)cc1OC (stereo unspecified) | 104.7 | i | -0.1 | -2.7 | -3.6 | 218.0 | x | x
CC(=O)Nc1cc(-c2ccccc2N(C)C)cn2c(-c3ccc(S(C)(=O)=O)cc3)cnc12 | x | x | 13.2* | x | x | x | 10.1 | 11.2*
CC(=O)Oc1ccc(C2=NN(c3ccccc3)C(c3ccccc3)C2)cc1 (stereo unspecified) | 109.6 | i | -27.9 | -6.9 | -2.5 | 215.8 | x | x
Cn1c(=O)c2c(-c3ccccc3)n(-n3cnnc3)cc2n(C)c1=O | 89.1 | i | 14.1* | 2.5 | -4.3 | 212.8 | 0.9 | 6.8*
CCOC(=O)N1CCN(C(=O)Nc2ccc3nc(C)sc3c2)CC1 | 112.0 | i | -2.1 | -0.4 | 0.1 | 355.8 | x | x
CCOc1c2ccc(C(=O)NCc3ccco3)cc2nn1CCOC | 95.6 | + | 18.1* | -3.8 | 0.3 | 548.0 | 23.7* | 29.4*
CC(C)N(C(=O)[C@H]1C[C@H](CC(=O)NCCc2ccccn2)C(=O)N2CCc3c([nH]c4cc(-c5ccco5)ccc34)[C@]12C)C(C)C | 94.9 | x | 183.8* | x | 0.2 | x | 28.7* | 29.9*
